Experimental data taken from ChEMBL document CHEMBL4052600 (J Med Chem, 2017).

How the values were obtained:
[1] = target: Phosphatidylinositol 4,5-bisphosphate 3-kinase catalytic subunit beta isoform (Homo sapiens, UniProt P42338); assay: Inhibition of PI3Kbeta (unknown origin) using PIP2 as substrate preincubated for 15 mins followed by substrate addition measured after 60 mins in presence of ATP by HTRF method
[2] = target: Phosphatidylinositol 4,5-bisphosphate 3-kinase catalytic subunit alpha isoform (Homo sapiens, UniProt P42336); assay: Inhibition of PI3Kalpha (unknown origin) using PIP2 as substrate preincubated for 15 mins followed by substrate addition measured after 60 mins in presence of ATP by HTRF method
Method in brief: (§1)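 For PI3Kδ, substrate concentration limits measurable potency to about pIC50 9.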

[3] = target: T1, Phosphatidylinositol 4,5-bisphosphate 3-kinase catalytic subunit delta isoform (Homo sapiens, UniProt O00329); assay: Inhibition of PI3Kdelta (unknown origin) using PIP2 as substrate preincubated for 15 mins followed by substrate addition measured after 60 mins in presence of ATP by HTRF method; method in brief: as §1
T1 sequence (O00329 whole entry): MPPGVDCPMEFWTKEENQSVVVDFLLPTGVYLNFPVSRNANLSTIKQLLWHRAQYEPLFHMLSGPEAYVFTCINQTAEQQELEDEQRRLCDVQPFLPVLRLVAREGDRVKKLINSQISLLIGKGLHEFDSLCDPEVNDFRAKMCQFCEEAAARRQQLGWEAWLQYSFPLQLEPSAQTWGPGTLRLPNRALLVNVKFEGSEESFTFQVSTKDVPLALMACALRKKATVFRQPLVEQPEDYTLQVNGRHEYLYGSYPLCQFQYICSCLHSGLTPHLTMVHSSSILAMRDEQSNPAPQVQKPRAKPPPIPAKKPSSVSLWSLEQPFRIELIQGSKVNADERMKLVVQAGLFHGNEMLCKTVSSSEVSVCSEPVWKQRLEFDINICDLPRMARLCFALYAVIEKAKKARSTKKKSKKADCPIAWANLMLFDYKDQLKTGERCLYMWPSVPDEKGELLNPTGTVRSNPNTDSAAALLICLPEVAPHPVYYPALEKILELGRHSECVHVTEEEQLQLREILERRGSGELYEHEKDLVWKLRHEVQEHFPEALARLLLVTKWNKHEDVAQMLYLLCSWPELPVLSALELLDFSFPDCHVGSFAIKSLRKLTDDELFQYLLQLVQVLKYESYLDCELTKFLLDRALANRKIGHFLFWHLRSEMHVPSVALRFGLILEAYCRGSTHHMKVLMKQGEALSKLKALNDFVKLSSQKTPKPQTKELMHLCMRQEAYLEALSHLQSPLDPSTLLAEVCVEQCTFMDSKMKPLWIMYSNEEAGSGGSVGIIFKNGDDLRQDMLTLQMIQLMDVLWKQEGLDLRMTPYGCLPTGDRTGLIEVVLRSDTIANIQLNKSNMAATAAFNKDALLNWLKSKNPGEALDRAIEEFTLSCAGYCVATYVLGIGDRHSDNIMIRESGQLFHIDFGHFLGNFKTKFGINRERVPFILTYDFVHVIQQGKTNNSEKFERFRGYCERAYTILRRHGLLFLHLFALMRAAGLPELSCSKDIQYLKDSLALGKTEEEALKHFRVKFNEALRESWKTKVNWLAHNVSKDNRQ

[4] = target: Phosphatidylinositol 4,5-bisphosphate 3-kinase catalytic subunit gamma isoform (Homo sapiens, UniProt P48736); assay: Inhibition of PI3Kgamma (unknown origin) using PIP2 as substrate preincubated for 15 mins followed by substrate addition measured after 60 mins in presence of ATP by HTRF method
[5] = target: C-C chemokine receptor type 5 (Homo sapiens, UniProt P51681); assay: Antagonist activity at human CCR5 expressed in HEK 293 Glosensor cells assessed as reduction in RANTES-induced intracellular calcium levels preincubated for 30 mins followed by RANTES addition measured at 2 secs time interval for 5 mins by Fluo-4-AM dye based fluorescence assay; type: functional, cell-based
Chain of C-C chemokine receptor type 5 (P51681 whole entry): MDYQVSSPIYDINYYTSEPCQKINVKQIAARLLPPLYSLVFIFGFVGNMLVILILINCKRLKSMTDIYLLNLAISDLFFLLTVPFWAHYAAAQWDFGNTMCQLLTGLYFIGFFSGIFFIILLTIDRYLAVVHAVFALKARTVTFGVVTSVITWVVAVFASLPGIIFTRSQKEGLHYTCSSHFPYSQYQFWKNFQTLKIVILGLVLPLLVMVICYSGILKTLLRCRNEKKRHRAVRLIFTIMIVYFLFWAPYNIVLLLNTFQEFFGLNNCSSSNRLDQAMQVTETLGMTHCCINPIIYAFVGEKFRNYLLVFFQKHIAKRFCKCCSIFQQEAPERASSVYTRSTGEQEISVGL

Chain of Phosphatidylinositol 4,5-bisphosphate 3-kinase catalytic subunit gamma isoform (P48736 whole entry, canonical isoform): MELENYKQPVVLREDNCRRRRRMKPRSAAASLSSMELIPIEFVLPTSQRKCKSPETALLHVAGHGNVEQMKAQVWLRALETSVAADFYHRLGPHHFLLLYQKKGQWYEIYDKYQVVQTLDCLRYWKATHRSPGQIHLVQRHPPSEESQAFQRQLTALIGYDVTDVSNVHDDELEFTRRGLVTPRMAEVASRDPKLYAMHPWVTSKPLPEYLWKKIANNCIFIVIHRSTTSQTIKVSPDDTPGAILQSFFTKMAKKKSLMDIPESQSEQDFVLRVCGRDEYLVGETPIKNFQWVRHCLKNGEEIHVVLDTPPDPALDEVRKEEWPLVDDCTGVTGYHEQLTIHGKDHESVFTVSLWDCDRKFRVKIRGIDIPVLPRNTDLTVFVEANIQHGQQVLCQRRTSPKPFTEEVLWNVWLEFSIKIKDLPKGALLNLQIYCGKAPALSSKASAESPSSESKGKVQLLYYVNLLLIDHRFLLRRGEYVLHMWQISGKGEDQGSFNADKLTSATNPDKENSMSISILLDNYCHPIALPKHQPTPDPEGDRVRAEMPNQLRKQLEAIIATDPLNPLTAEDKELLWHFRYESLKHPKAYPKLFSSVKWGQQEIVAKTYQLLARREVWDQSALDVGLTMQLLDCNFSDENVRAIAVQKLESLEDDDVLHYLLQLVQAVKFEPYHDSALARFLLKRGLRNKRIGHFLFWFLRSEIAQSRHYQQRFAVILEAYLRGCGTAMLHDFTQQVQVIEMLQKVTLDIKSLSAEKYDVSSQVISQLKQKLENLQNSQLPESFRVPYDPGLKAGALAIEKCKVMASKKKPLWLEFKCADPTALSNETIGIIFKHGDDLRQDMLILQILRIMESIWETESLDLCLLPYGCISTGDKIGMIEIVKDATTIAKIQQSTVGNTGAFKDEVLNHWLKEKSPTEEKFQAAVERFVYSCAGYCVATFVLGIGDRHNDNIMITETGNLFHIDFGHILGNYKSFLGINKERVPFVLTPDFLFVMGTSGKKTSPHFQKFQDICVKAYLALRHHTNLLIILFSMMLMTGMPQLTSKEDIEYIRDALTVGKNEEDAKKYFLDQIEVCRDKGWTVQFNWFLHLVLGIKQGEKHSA
Chain of Phosphatidylinositol 4,5-bisphosphate 3-kinase catalytic subunit beta isoform (P42338 whole entry, canonical isoform): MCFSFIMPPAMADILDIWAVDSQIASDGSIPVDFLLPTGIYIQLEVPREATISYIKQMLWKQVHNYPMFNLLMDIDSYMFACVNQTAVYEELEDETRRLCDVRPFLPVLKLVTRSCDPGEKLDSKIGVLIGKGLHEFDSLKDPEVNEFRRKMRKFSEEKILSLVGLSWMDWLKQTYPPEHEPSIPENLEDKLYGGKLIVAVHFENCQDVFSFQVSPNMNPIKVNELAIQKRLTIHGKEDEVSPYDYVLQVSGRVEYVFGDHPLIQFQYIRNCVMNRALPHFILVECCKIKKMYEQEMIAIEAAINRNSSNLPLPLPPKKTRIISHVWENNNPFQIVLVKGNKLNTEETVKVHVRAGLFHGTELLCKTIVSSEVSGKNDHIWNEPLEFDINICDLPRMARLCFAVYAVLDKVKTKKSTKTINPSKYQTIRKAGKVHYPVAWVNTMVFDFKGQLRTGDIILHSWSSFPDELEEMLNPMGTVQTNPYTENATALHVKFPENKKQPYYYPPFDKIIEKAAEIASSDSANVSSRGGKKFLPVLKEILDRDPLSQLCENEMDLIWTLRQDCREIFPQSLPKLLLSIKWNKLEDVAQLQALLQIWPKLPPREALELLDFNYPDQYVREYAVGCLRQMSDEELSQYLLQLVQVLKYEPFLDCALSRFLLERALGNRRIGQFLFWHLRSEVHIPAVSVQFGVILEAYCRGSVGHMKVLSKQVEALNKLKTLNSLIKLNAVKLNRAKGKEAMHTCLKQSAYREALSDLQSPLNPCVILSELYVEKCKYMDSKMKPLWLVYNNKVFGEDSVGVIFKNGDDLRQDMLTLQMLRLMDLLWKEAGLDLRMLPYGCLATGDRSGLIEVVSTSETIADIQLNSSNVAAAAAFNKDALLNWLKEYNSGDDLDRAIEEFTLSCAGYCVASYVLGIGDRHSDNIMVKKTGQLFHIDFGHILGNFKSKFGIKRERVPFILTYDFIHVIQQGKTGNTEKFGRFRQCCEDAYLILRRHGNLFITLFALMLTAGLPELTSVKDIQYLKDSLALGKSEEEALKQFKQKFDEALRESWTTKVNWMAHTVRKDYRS
Chain of Phosphatidylinositol 4,5-bisphosphate 3-kinase catalytic subunit alpha isoform (P42336 whole entry, canonical isoform): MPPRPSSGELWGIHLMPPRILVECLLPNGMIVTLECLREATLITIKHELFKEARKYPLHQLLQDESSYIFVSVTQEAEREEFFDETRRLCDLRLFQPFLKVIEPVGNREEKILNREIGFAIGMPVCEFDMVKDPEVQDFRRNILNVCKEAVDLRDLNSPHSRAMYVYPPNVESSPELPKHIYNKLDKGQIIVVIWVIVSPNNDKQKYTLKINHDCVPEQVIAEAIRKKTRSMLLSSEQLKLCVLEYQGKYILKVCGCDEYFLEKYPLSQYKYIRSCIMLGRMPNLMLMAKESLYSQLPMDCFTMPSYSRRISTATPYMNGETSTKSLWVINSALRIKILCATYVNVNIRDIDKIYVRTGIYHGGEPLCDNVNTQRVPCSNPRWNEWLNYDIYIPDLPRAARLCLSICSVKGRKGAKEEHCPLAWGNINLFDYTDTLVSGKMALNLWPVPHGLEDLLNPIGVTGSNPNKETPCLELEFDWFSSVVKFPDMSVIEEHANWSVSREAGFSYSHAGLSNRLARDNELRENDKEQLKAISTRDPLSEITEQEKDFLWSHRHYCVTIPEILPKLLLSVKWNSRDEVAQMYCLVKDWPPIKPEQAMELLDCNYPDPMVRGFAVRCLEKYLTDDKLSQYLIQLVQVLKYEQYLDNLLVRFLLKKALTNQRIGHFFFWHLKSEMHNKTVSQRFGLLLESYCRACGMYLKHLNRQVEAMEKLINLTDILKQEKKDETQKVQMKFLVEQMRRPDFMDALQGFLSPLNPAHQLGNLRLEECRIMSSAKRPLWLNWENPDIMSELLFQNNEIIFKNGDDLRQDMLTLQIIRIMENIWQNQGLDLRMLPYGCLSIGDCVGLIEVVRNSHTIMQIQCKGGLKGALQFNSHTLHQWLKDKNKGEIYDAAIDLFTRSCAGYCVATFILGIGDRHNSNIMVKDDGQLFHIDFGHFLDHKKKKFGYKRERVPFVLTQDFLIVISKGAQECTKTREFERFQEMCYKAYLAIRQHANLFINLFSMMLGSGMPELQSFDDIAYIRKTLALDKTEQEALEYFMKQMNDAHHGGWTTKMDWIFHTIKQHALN

Row | Compound | IC50 [1] [nM] | IC50 [2] [nM] | IC50 [3] [nM] | IC50 [4] [nM] | Kd [5] [nM]
1 | Cc1nnc2n1[C@H]1CCN(Cc3cc4nc(-c5cccc6[nH]ccc56)nc(N5CCOCC5)c4s3)C[C@H]1CC2 (relative stereo) | 316 | 3160 | 0.794 | 1580 | 
2 | FC(F)(F)c1nncn1C1CCN(Cc2cc3nc(-c4cccc5[nH]ccc45)nc(N4CCOCC4)c3s2)CC1 | 794 | 3980 | 20 | 3160 | 
3 | Cc1nnc2n1[C@@H]1CCN(CC[C@H](NC(=O)C3CCC(F)(F)CC3)c3ccccc3)C[C@@H]1CC2 (relative stereo) |  |  |  |  | 10
4 | Cc1nnc2n1[C@H]1CCN(CC[C@H](NC(=O)C3CCC(F)(F)CC3)c3ccccc3)C[C@H]1CC2 (racemic) |  |  |  |  | 316
5 | Cc1nnc2n1[C@H]1CCN(Cc3cc4nc(-c5cccc(O)c5)nc(N5CCOCC5)c4s3)C[C@@H]1CC2 (relative stereo) | 126 | 100 | 0.794 | 501 | 
6 | FC(F)(F)c1nncn1C1CCN(Cc2cc3nc(-c4cccc5[nH]ncc45)nc(N4CCOCC4)c3s2)CC1 | 1260 | 316 | 20 | 794 | 
7 | Oc1cccc(-c2nc(N3CCOCC3)c3sc(CN4CC[C@H]5[C@H](CCc6nnc(C(F)(F)F)n65)C4)cc3n2)c1 (relative stereo) | 50.1 | 63.1 | 0.631 | 158 | 
8 | Cc1nncn1C1CCN(Cc2cc3nc(-c4cccc5[nH]ncc45)nc(N4CCOCC4)c3s2)CC1 | 1000 | 316 | 10 | 1000 | 
9 | Cc1nncn1C1CCN(Cc2cc3nc(-c4cccc(O)c4)nc(N4CCOCC4)c3s2)CC1 | 158 | 100 | 3.98 | 200 | 
10 | Oc1cccc(-c2nc(N3CCOCC3)c3sc(CN4CCC(n5cnnc5C(F)(F)F)CC4)cc3n2)c1 | 100 | 63.1 | 2.51 | 158 | 
11 | Cc1nncn1C1CCN(Cc2cc3nc(-c4cccc5[nH]ccc45)nc(N4CCOCC4)c3s2)CC1 | 398 | 2000 | 3.98 |  | 
12 | Cc1nnc2n1[C@H]1CCN(Cc3cc4nc(-c5cccc6[nH]ccc56)nc(N5CCOCC5)c4s3)C[C@@H]1CC2 (relative stereo) | 316 | 2000 | 1 | 794 | 

The remaining lines, values ahead:

Row | IC50 [1] [nM] | IC50 [2] [nM] | IC50 [3] [nM] | IC50 [4] [nM] | Kd [5] [nM] | Compound
13 | 631 | 158 | 7.94 | 1000 |  | FC(F)(F)c1nnc2n1[C@H]1CCN(Cc3cc4nc(-c5cccc6[nH]ncc56)nc(N5CCOCC5)c4s3)C[C@@H]1CC2 (relative stereo)
14 | 501 | 158 | 3.98 | 316 |  | Cc1nnc2n1[C@H]1CCN(Cc3cc4nc(-c5cccc6[nH]ncc56)nc(N5CCOCC5)c4s3)C[C@@H]1CC2 (relative stereo)
15 | 398 | 316 | 2.51 | 794 |  | FC(F)(F)c1nnc2n1[C@H]1CCN(Cc3cc4nc(-c5cccc6[nH]ncc56)nc(N5CCOCC5)c4s3)C[C@H]1CC2 (relative stereo)
16 | 50.1 | 31.6 | 1 | 200 |  | Oc1cccc(-c2nc(N3CCOCC3)c3sc(CN4CC[C@H]5[C@@H](CCc6nnc(C(F)(F)F)n65)C4)cc3n2)c1 (relative stereo)
17 | 100 | 1580 | 0.794 | 631 |  | FC(F)(F)c1nnc2n1[C@H]1CCN(Cc3cc4nc(-c5cccc6[nH]ccc56)nc(N5CCOCC5)c4s3)C[C@H]1CC2 (relative stereo)
18 | 158 | 501 | 1.58 | 398 |  | FC(F)(F)c1nnc2n1[C@H]1CCN(Cc3cc4nc(-c5cccc6[nH]ccc56)nc(N5CCOCC5)c4s3)C[C@@H]1CC2 (relative stereo)
19 | 1260 | 1580 | 3.16 | 1260 |  | Cc1nnc2n1[C@H]1CCN(Cc3cc4nc(-c5cccc6[nH]ncc56)nc(N5CCOCC5)c4s3)C[C@H]1CC2 (relative stereo)
